# From ChEMBL document CHEMBL5705886, “GSK1070916, a potent Aurora B/C kinase inhibitor with broad antitumor activity in tissue culture cells and human tumor xenograft models” (Mol Cancer Ther, 2009)
# The source made the active and inactive calls. The calls are words filed in the database; no cut-off is given here.
# Assays:
# [1] = Antiproliferative activity against human RKOE6 cells assessed as inhibition of cell viability measured for 6 to 7 days by cell titer glo assay; format: functional, cell-based
# Procedure, shortened: (§1)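 Cells seeded in recommended growth medium, held overnight at 37°C in 5% CO2, then exposed to serial dilutions of inhibitor for 6–7 d. A time-zero plate was read with CellTiter-Glo at dosing. Luminescent viability read at the end. No-cell wells subtracted as background, data expressed as percent of DMSO control.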
# DLD-1 = test: Antiproliferative activity against human DLD-1 cells assessed as inhibition of cell viability measured for 6 to 7 days by cell titer glo assay; format: functional, cell-based
# Procedure, shortened: (§2)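 Tumor lines plated in recommended growth media, overnight at 37°C, 5% CO2, then given serial dilutions; a T=0 plate read with CellTiter-Glo at dosing. After 6–7 d of exposure, viability read by CellTiter-Glo luminescence. No-cell wells subtracted, data expressed as % of DMSO control.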
# HN5 = test: Antiproliferative activity against human HN5 cells assessed as inhibition of cell viability measured for 6 to 7 days by cell titer glo assay; format: functional, cell-based
# Procedure, shortened: (§3)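 Cells seeded in recommended growth medium, incubated overnight at 37°C in 5% CO2, then exposed to serial dilutions of inhibitor for 6–7 d. A parallel plate was read with CellTiter-Glo at compound addition as a T=0 value. The luminescent viability readout had no-cell background subtracted and was expressed as % of DMSO control.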
# OVCAR-4 = test: Antiproliferative activity against human OVCAR-4 cells assessed as inhibition of cell viability measured for 6 to 7 days by cell titer glo assay; format: functional, cell-based; procedure, shortened: as §1
# [2] = Antiproliferative activity against human SKO-007 cells assessed as inhibition of cell viability measured for 6 to 7 days by cell titer glo assay; format: functional, cell-based; procedure, shortened: as §1
# [3] = Antiproliferative activity against human CRO-AP5 cells assessed as inhibition of cell viability measured for 6 to 7 days by cell titer glo assay; format: functional, cell-based; procedure, shortened: as §2
# OCI-LY19 = test: Antiproliferative activity against human OCILY19 cells assessed as inhibition of cell viability measured for 6 to 7 days by cell titer glo assay; format: functional, cell-based; procedure, shortened: as §1
# SU-DHL-5 = test: Antiproliferative activity against human SU-DHL-5 cells assessed as inhibition of cell viability measured for 6 to 7 days by cell titer glo assay; format: functional, cell-based; procedure, shortened: as §1
# BC-3 = test: Antiproliferative activity against human BC-3 cells assessed as inhibition of cell viability measured for 6 to 7 days by cell titer glo assay; format: functional, cell-based; procedure, shortened: as §2
# [4] = Antiproliferative activity against human BCP-1 cells assessed as inhibition of cell viability measured for 6 to 7 days by cell titer glo assay; format: functional, cell-based; procedure, shortened: as §2
# [5] = Antiproliferative activity against human BC-2 cells assessed as inhibition of cell viability measured for 6 to 7 days by cell titer glo assay; format: functional, cell-based; procedure, shortened: as §2
# Rec1 = test: Antiproliferative activity against human REC1 cells assessed as inhibition of cell viability measured for 6 to 7 days by cell titer glo assay; format: functional, cell-based; procedure, shortened: as §1
# EB2 = test: Antiproliferative activity against human EB2 cells assessed as inhibition of cell viability measured for 6 to 7 days by cell titer glo assay; format: functional, cell-based; procedure, shortened: as §2
# Raji = test: Antiproliferative activity against human Raji cells assessed as inhibition of cell viability measured for 6 to 7 days by cell titer glo assay; format: functional, cell-based; procedure, shortened: as §1
# [6] = Antiproliferative activity against human 1A2 cells assessed as inhibition of cell viability measured for 6 to 7 days by cell titer glo assay; format: functional, cell-based; procedure, shortened: as §2
# DG-75 = test: Antiproliferative activity against human DG-75 cells assessed as inhibition of cell viability measured for 6 to 7 days by cell titer glo assay; format: functional, cell-based; procedure, shortened: as §2
# HD-MY-Z = test: Antiproliferative activity against human HD-MY-Z cells assessed as inhibition of cell viability measured for 6 to 7 days by cell titer glo assay; format: functional, cell-based; procedure, shortened: as §2
# [7] = Antiproliferative activity against human RCH-ACV cells assessed as inhibition of cell viability measured for 6 to 7 days by cell titer glo assay; format: functional, cell-based; procedure, shortened: as §1
# [8] = Antiproliferative activity against human Tanoue cells assessed as inhibition of cell viability measured for 6 to 7 days by cell titer glo assay; format: functional, cell-based; procedure, shortened: as §1
# OCI-AML2 = test: Antiproliferative activity against human OCI-AML2 cells assessed as inhibition of cell viability measured for 6 to 7 days by cell titer glo assay; format: functional, cell-based; procedure, shortened: as §1
# [9] = Antiproliferative activity against human M-07e cells assessed as inhibition of cell viability measured for 6 to 7 days by cell titer glo assay; format: functional, cell-based; procedure, shortened: as §3
# [10] = Antiproliferative activity against human OCI-M1 cells assessed as inhibition of cell viability measured for 6 to 7 days by cell titer glo assay; format: functional, cell-based; procedure, shortened: as §1
# [11] = Antiproliferative activity against human EM-3 cells assessed as inhibition of cell viability measured for 6 to 7 days by cell titer glo assay; format: functional, cell-based; procedure, shortened: as §2
# Jurkat = test: Antiproliferative activity against human Jurkat cells assessed as inhibition of cell viability measured for 6 to 7 days by cell titer glo assay; format: functional, cell-based; procedure, shortened: as §3
# A549 [12] = test: Effect on cell cycle distribution in human A549 cells assessed as increase in >4N DNA content at 2 to 5000 nM incubated for 24 to 72 hrs by flow cytometry based analysis; format: functional; conditions: dose 2-5000 nM, time 24-72 hrs
# A549 [13] = test: Effect on cell cycle distribution in human A549 cells assessed as increase in sub-2N DNA content at 2 to 5000 nM incubated for 24 to 72 hrs by flow cytometry based analysis; format: functional; conditions: dose 2-5000 nM, time 24-72 hrs
# A549 [14] = test: Induction of mitotic alteration in human A549 cells formation of malformed bipolar at 12 to 330 nmol/L incubated for 24 hrs by immunofluorescent microscopy based analysis; format: functional, cell-based; conditions: dose lower […], dose upper 330.0 nmol/L
# [15] = Toxicity in SCID nude mouse xenografted with human HCT-116 cells assessed as drug tolerance at 25 to 100 mg/kg, ip administered once daily for 5 consecutive days with 2 days off scheduled for 3 cycles measured upto 60 days; format: organism-based; conditions: in vivo, 1440 h, dose 25-100 mg/kg, time < 60 day
# [16] = Toxicity in SCID nude mouse xenografted with human MCF7 cells assessed as body weight loss at 50 to 100 mg/kg, ip administered once daily for 5 consecutive days with 2 days off scheduled for 3 cycles measured upto 60 days; format: organism-based; conditions: in vivo, 1440 h, dose 50-100 mg/kg, time < 60 day
# [17] = Toxicity in SCID nude mouse xenografted with human K562 cells assessed as body weight loss at 100 mg/kg, ip administered once daily for 5 consecutive days with 2 days off scheduled for 3 cycles measured upto 60 days; format: organism-based; conditions: in vivo, 1440 h, time < 60 day
structure (smiles),measurement,setting,value
CCn1cc(-c2ccnc3[nH]c(-c4cccc(CN(C)C)c4)cc23)c(-c2ccc(NC(=O)N(C)C)cc2)n1 [GSK-1070916],EC50,[1],7 nM
same,EC50,DLD-1,28 nM
same,EC50,HN5,10 nM
same,EC50,OVCAR-4,11 nM
same,EC50,[2],352 nM
same,EC50,[3],3 nM
same,EC50,OCI-LY19,4 nM
same,EC50,SU-DHL-5,5 nM
same,EC50,BC-3,27 nM
same,EC50,[4],31 nM
same,EC50,[5],75 nM
same,EC50,Rec1,77 nM
same,EC50,EB2,2 nM
same,EC50,Raji,3 nM
same,EC50,[6],9 nM
same,EC50,DG-75,18 nM
same,EC50,HD-MY-Z,4 nM
same,EC50,[7],4 nM
same,EC50,[8],1480 nM
same,EC50,OCI-AML2,4 nM
same,EC50,[9],13 nM
same,EC50,[10],20 nM
same,EC50,[11],4 nM
same,EC50,Jurkat,3 nM
same,Activity,A549 [12],Active
same,Activity,A549 [13],Active
same,Activity,A549 [14],Active
same,Activity,[15],Non-Toxic
same,Activity,[16],Toxic
same,Activity,[17],Toxic
